High-throughput results (PubChem)
hERG rescue: hERG (human) protection from proarrhythmic block | AID 1511 | hit rate 0.51% among 310,000 | CHO-hERG, FluxOR thallium flux, dofetilide IC70 present | activation (rescue from dofetilide block), less the hit threshold, % at 10 µM;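 active = activation above the mean of controls blocked by dofetilide plus 5 SD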;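 also: thallium influx through hERG after potassium depolarization seen as dye fluorescence rise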
KCNQ1 act: potentiators or activators of human KCNQ1 potassium channel | CHO-K1 KCNQ1, thallium flux FluxOR fluorescence; active compounds read high | B-score at 10 µM | hit rate 0.35% among 310,000 | AID 2648;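 active = fluorescence ratio B-score, a plate-corrected score, at least three library SD, with initial intensity B-score within 5 SD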
Target sequence (P51787 whole entry, looked up): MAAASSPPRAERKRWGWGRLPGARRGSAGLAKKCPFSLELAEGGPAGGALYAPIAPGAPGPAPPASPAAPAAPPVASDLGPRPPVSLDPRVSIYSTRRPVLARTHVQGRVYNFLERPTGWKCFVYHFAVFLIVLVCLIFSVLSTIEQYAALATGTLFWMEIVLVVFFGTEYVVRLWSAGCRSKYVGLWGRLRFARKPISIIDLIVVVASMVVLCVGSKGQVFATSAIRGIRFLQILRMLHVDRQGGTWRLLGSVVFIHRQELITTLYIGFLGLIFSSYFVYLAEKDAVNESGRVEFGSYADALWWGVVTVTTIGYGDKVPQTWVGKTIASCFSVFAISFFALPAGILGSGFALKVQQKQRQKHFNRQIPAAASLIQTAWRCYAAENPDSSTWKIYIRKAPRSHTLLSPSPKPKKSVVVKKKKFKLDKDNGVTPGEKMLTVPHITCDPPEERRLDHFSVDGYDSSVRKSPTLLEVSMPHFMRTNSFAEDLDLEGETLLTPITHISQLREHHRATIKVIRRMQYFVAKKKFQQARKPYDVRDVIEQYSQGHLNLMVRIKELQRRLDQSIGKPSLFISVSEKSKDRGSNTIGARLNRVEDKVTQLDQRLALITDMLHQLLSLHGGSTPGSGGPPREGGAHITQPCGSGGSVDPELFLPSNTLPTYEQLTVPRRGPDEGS
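Doses: Single concentration per compound, DMSO matched to controls | Test system: KCNQ1-transfected CHO-K1 cells | Timing: 90 min dye loading and 20 min compound exposure, both at room temperature | Measured by: Kinetic FluxOR thallium fluorescence, 10-s 1-Hz baseline, 110-s post-stimulus read | Medium: Assay buffer with matched DMSO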
PHOSPHO1 block: PHOSPHO1 (human) inhibition. recombinant PHOSPHO1, absorbance phosphatase assay. inhibition, % at 13.3 µM. AID 1565. hit rate 1.1% among 290,000; in the data active = inhibition above about 60%
KCNQ1 block: human KCNQ1 channel inhibition | P51787 | CHO-K1 KCNQ1, FluxOR thallium flux fluorescence; active compounds read high | B-score at 10 µM | hit rate 1.3% among 310,000 | AID 2642;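 active = compounds whose thallium flux B-score, printed positive for inhibition, exceeds three library SD while starting fluorescence stays within three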;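 also: channel opened by potassium depolarization with thallium stimulus after 20 min compound exposure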
KCNK3 inh: human KCNK3 channel inhibition, primary screen. CHO-KCNK3 thallium flux, FluxOR fluorescence; active compounds read low. B-score at 10 µM. hit rate 0.84% among 340,000. AID 602410;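 active = B-score under library mean minus 4 SD, starting fluorescence ratio at most library mean plus 5 SD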;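 also: more negative B-score means stronger inhibition of thallium flux through KCNK3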
KCNK9 block: inhibitors of human KCNK9 two-pore domain potassium channel. hit rate 1.2% among 310,000. Q9NPC2. AID 488922. HEK293 KCNK9, FluxOR thallium flux fluorescence; active compounds read low. B-score at 10 µM;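 active = ratio B-score over 3 SD below the library mean, with starting fluorescence within 5 SD of its mean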;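 also: negative B-score means less thallium flux so channel inhibition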
KCNQ1 block val: human KCNQ1 channel inhibition, validation assay. KCNQ1 cell line, FluxOR thallium flux fluorescence. AID 588353. shares compounds with KCNQ1 block. inhibition, % at 10 µM. hit rate 93% among 1,600;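 active = primary screen active, with duplicate mean exceeding buffer control mean plus 3 SD of buffer wells, cut at about 28% in these data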;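 also: 0% = buffer control ratio and 100% = XE991 inhibitor control ratio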
CHO KCNQ1 ctr: activity in parental CHO cells lacking KCNQ1; fluorescence ratio (Tl flux) at 10 µM; hit rate 21% among 1,600; shares compounds with KCNQ1 block; parental CHO-K1, FluxOR thallium flux fluorescence ratio; active compounds read low; zero means no signal rise above baseline;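 active = mean of duplicate thallium-flux fluorescence ratios in parental host cells more than 5 SD below the buffer control mean, cut at about 0.38 in these data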;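 also: ratio is peak minus minimum fluorescence divided by baseline fluorescence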
KCNQ1 APC inh: confirmation of human KCNQ1 potassium channel inhibitors by electrophysiology | AID 624120 | shares compounds with KCNQ1 block | KCNQ1-CHO cells, automated patch clamp current | hit rate 20% among 490 | calls only at 10 µM;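 active = KCNQ1 current drop exceeding 3 SD of negative control wells, seen in both duplicate runs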;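 also: steady state current during a 2 s step from -80 to +40 mV; negative values mean current inhibition and positive values mean potentiation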
KCNQ2 inh: rat KCNQ2 inhibition in KCNQ1 inhibitor specificity screen; KCNQ2 cells, FluxOR thallium flux fluorescence; shares compounds with KCNQ1 block; AID 651746; inhibition, % at 10 µM; hit rate 71% among 1,600;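 active = mean percent inhibition of the KCNQ2 thallium signal more than 5 SD above the buffer-only control wells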;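 also: KCNQ2 expressed in CHO cells; 0% = buffer control wells and 100% = XE-991 inhibitor control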
KCNQ1 KCNE1 spec: KCNQ1 inhibitor that also blocks human KCNQ1/KCNE1 channel; shares compounds with KCNQ1 block; inhibition, % at 10 µM; KCNQ1/KCNE1 cells, FluxOR thallium flux fluorescence; AID 652147; hit rate 77% among 1,600;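 active = mean percent inhibition of duplicate wells above the buffer-only control mean plus 3 SD of those controls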;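 also: 0% = buffer only wells and 100% = XE-991 inhibitor control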
Numbers without * were called inactive; i = inactive; x = no result given; + = active, no number. Sampled rows, rich in hits. Any-hit rate of the full collection: about 4%.

SMILES	hERG rescue	KCNQ1 act	PHOSPHO1 block	KCNQ1 block	KCNK3 inh	KCNK9 block	KCNQ1 block val	CHO KCNQ1 ctr	KCNQ2 inh	KCNQ1 KCNE1 spec	others
Cc1cccc(-c2nc(Nc3ccc(N4CCOCC4)cc3)c3ccccc3n2)c1	-8	i	-34	13*	i	i	108*	0.43	90%*	148%*	KCNQ1 APC inh=i
Brc1cc2c(cc1C1OCCO1)OCO2	x	x	x	x	i	x	x	x	x	x
O=C(Nc1ccccc1N1CCCCC1)C1CCN(S(=O)(=O)c2cccc(C(F)(F)F)c2)CC1	-9	i	x	6*	i	i	62*	0.47	110%*	48%*
O=C(NCCCCc1ccccc1)Nc1cccc(F)c1	-15	i	36	6*	i	i	61*	0.52	i	36%*
CC1C(=O)Nc2ccccc2N1C(=O)C1CC1 (stereo unspecified)	-7	i	5	i	i	i	x	x	x	x
COc1ccccc1N1CCN(C(c2cc3ccc(C)cc3[nH]c2=O)c2nnnn2C2CCCC2)CC1 (stereo unspecified)	-11	i	44	i	i	i	x	x	x	x
O=C1CSc2ccc(C(=O)Nc3cccc(S(=O)(=O)Nc4ccc(Br)cc4)c3)cc2N1	-10	i	12	10*	i	i	138*	0.33*	101%*	188%*
CC(C)(C)OC(=O)N1CCCC(C(=O)CC#N)C1 (stereo unspecified)	-11	i	-4	9*	i	i	96*	0.49	109%*	188%*	KCNQ1 APC inh=i
O=C(CSc1ccc(-c2ccncc2)nn1)N1CCCCC1	-5	i	-20	i	i	i	x	x	x	x
COc1cccc(OCc2cc(C(=O)N3CCC(c4ccncc4)CC3)no2)c1	-13	i	34	8*	i	i	111*	0.48	135%*	98%*	KCNQ1 APC inh=i
COc1ccccc1NC(=O)C(Sc1ccccc1)c1ccccc1 (stereo unspecified)	-11	i	12	10*	i	i	84*	0.4	112%*	88%*
COc1ccc2sc(-c3ccc(N(C)C)cc3)c(C#Cc3cncn3C)c2c1	x	x	x	x	i	x	x	x	x	x
Cn1nc(C(C)(C)C)cc1C(=O)NCc1cc(F)cc2c1OCOC2	-25	i	1	7*	i	i	94*	0.45	82%*	34%*	KCNQ1 APC inh=+
COc1ccccc1Oc1ccc(Oc2ccccc2OC)cc1	-8	i	-86	7*	i	i	126*	0.36*	125%*	108%*
CCOc1ccccc1NC(=O)Cc1ccccc1OC	-13	i	-14	i	i	i	x	x	x	x
CC1CCCCN1C(=O)c1cc(S(=O)(=O)N2CCCCC2)c[nH]1 (stereo unspecified)	-13	i	10	i	i	i	x	x	x	x
O=C(CSc1ncccc1-c1nc2ccccc2[nH]1)NC1CC1	-10	i	13	i	i	i	x	x	x	x
CCOC(=O)c1cc2c(=O)n3ccccc3nc2n(CCCOC)c1=NC(C)=O	x	x	29	x	i	x	x	x	x	x
COc1ccc(Cl)cc1NC(=S)NCCc1ccc(F)cc1	-12	i	-4	6*	i	i	64*	0.49	114%*	50%*
